# High-throughput results from PubChem.
# The sample as a whole holds a higher share of hits than the screen did.
# RORA inh – inhibitors of orphan receptor RORA, primary screen, cell-based, luminescence. Nuclear receptor ROR-alpha (Homo sapiens), P35398. CHO-K1 Gal4-RORA LBD luciferase reporter. inhibition, % at 10 µM. 65,000 compounds, 0.43% hits;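 active = inhibition above the mean of all tested compounds plus 3 SD, cut at about 52% in these data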
# Target sequence (P35398 whole entry, looked up, the tested form may be a part): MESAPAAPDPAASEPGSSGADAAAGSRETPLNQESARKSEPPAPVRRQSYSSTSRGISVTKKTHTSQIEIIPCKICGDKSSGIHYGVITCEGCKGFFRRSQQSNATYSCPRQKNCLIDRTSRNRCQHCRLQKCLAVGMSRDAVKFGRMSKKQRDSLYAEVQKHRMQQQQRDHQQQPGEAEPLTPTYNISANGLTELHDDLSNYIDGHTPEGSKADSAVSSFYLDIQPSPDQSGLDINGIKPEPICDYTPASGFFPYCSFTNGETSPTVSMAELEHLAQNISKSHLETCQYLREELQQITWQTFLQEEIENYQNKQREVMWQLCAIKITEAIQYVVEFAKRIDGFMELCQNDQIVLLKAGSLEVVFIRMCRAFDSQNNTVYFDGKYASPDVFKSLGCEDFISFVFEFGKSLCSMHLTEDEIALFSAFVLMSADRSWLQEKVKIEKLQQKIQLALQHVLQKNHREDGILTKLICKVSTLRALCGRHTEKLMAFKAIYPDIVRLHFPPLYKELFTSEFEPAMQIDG
#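 test system = CHO-K1 Gal4-RORA LBD luciferase reporter cells | dosing = 10 µM single point | times = 20 h compound treatment, 37 °C | signal = luciferase luminescence | read-out = % inhibition of basal luciferase versus +RORA/-RORA DMSO controls | benchmarks = mock-transfected cells as 100%, +RORA DMSO cells as 0% | replicates = tested once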
# Hits are given with their value; 0 = inactive.
SMILES,RORA inh
Cc1c(-c2nc(N)nc(Nc3ccccc3)n2)oc2ccccc12,0
O=C(Nc1nc(-c2ccccn2)cs1)c1ccc(Cl)s1,65
CCCC(=O)Nc1ccc(C(=O)N2CCCC2)cc1,0
CC(=O)c1c(C)[nH]c(C(=O)OCCCCN2C(=O)c3ccccc3C2=O)c1C,78
Cc1nn(-c2ccccc2)c(Cl)c1C(=O)N1CCN(c2ncnc3c2cnn3-c2ccccc2)CC1,0
Cn1c(=O)c2c(SCc3ccccn3)nc(-c3ccccc3)nc2n(C)c1=O,0
CCOc1ccc(-c2cc(CCCC(=O)Nc3cccc(OC)c3)no2)cc1,0
Cc1cnc(NC(=O)COc2ccccc2Cl)s1,74
CCOC(=O)N1CCN(C(=O)c2cccc(-n3c(=S)[nH]c4cc(Cl)ccc4c3=O)c2)CC1,0
Cc1ccc2nc(NC3=NCN(CCN4CCOCC4)CN3)nc(C)c2c1,0
Nc1nc(CSc2nc3ccccc3s2)nc(N2CCCCC2)n1,0
Cc1noc(C)c1C(=O)OCC(=O)c1cc(C)n(Cc2ccccc2Cl)c1C,0
CCCc1cc(NCCN2CCOCC2)n2c(nc3ccccc32)c1C#N,0
O=C(Nc1ccc(Cl)cc1)N1CC=CCC1,0
Cc1cc(NC(=O)c2cc3n(n2)C(C(F)(F)F)CC(c2ccco2)N3)no1 (stereo not drawn),0
NC(=O)c1nn(-c2ccccc2)nc1N,0
CCCN1C=CC(=C2C(=O)c3ccccc3C2=O)C=C1,91
O=C(Nc1cccc(F)c1)C1CCN(C(=O)Cc2ccccc2)CC1,0
COCCn1nnnc1C(c1ccc(OC)cc1)N1CCN(c2ccccc2F)CC1 (stereo not drawn),0
COc1ccc(N(CC(=O)NCc2ccco2)S(C)(=O)=O)cc1Cl,0
O=C1c2ccccc2S(=O)(=O)N1Cc1nc2ccccc2s1,54
Cc1ccc(-c2csc(NC(=O)c3ccno3)n2)cc1,0
CCOC(=O)c1cnc(=O)[nH]c1C,0
O=S(=O)(NCc1ccc(Cl)cc1)c1cnc[nH]1,0
Cc1cc(NO)nc(-c2ccc(Br)cc2)n1,0
SMILES,RORA inh
Cc1ccc2c(CSc3nnc(C4CC4)n3N)cc(=O)oc2c1C,0
COC(=O)c1ccc2ccn(CC(=O)NC(C)C)c2c1,0
CC(=O)N1CCc2cc(S(=O)(=O)NC3CCCc4ccccc43)ccc21 (stereo not drawn),0
CC(C)OC(=O)C(NC(=O)c1ccccc1)=C1CCCCC1,0
CCOC(=O)c1ccc(NS(=O)(=O)N2CCCCCC2)cc1,0
Cc1cccc(NC(=O)Nc2ccc(C#N)cc2)n1,60
CCC(=O)NCCCCNC(=O)CC,0
COC(=O)c1cc(COc2ccc3oc(C)c(C(=O)OC)c3c2)c(C)o1,0
CC1CCCCN1C(=O)C1CC(c2ccc(F)cc2)=NO1 (stereo not drawn),0
COc1ccc(S(=O)(=O)NCCc2ccc(F)cc2)cc1,0
Cc1ccc(C)n1-c1ccc(N2CCOCC2)nc1,0
CC(C)c1ccc(NC(=O)CSc2nc3c(c(=O)[nH]2)CCC3)cc1,0
CCOC(=O)c1sc2nc(NC(=O)c3cccs3)sc2c1C,0
CCN(c1ccccc1)c1ncnc2c1cnn2-c1ccccc1,0
CC(C)C1N(S(=O)(=O)c2ccccc2)CCN1S(=O)(=O)c1ccccc1,0
Cc1cccc(-n2ncc3c(N(CCO)CCO)ncnc32)c1,0
COc1ccc(OC)c(-n2nnnc2SCC(=O)Nc2ccc(C(=O)N3CCCCC3)cc2)c1,0
Cc1ccc(-c2cc3nc(C)cc(NCc4ccco4)n3n2)cc1,0
CCCN1/C(=C(/C#N)C2=NS(=O)(=O)c3ccccc32)N(C)c2ccccc21,0
CC1=CCC(COC(=O)Nc2ccccc2)CC1 (stereo not drawn),0
Cn1c(NC(=O)C2c3ccccc3Oc3ccccc32)cc(=O)n(C)c1=O,0
N#Cc1c(NC(=O)COC(=O)C2CC3C=CC2C3)oc(-c2ccccc2)c1-c1ccccc1 (stereo not drawn),0
Cc1ccccc1NC(=O)N1CCCC(c2nc(-c3ccc(F)cc3)no2)C1 (stereo not drawn),0
CCOC(=O)/C(C#N)=C1/C=CNC(=O)N1,0
COc1cccc(N2CCN(c3ncnc4c3[nH]c3ccc(F)cc34)CC2C)c1 (stereo not drawn),95
SMILES,RORA inh
CCN(CC)C(=O)N1CCC(NC(=O)c2ccccc2)CC1,0
CCCCC(=O)N(c1ccc(C)c(C)c1)C1C=CS(=O)(=O)C1 (stereo not drawn),0
O=C(OCc1nc2ccccc2s1)c1cccs1,0
CC1CCCCC1NS(=O)(=O)c1ccc(S(=O)(=O)NCc2ccncc2)cc1 (stereo not drawn),69
CC(=O)N1CCc2cc(S(=O)(=O)NCCC3=CCCCC3)ccc21,57
CCOc1cccc(-c2nnc3sc(COc4ccc(Cl)cc4)nn23)c1,0
COc1ccc(Oc2ccc(S(=O)(=O)N3CCCCC3)cc2S(=O)(=O)N2CCCCC2)cc1,0
CCOC(=O)c1[nH]c(C)c(C(=O)Nc2ccc(F)cc2)c1C,0
O=C1/C(=C/Nc2ccc3c(c2)OCO3)CCc2ccccc21,72
COc1ccc(-c2cc3nc4n(c(=O)c3s2)CCC4)cc1,71
CCC(C)NC(=O)C1CCCN(C(=O)Nc2ccc(F)cc2)C1 (stereo not drawn),0
CCOc1ccc2oc(-c3ccccc3)c(C(=O)N3CCN(CCO)CC3)c2c1,0
COc1ccc(NC(=O)C(c2ccc(C)cc2)N(C)C(=O)c2cnccn2)cc1 (stereo not drawn),0
Cc1nc2nc(COc3ccccc3)[nH]n2c(=O)c1Cl,0
CN(CC(=O)Nc1nccs1)S(=O)(=O)c1ccc(F)cc1,0
COc1ccc(-n2c(C)nc3c(cnn3-c3ccc(C)c(C)c3)c2=O)cc1,0
CCOC(=O)c1c(NC(=O)CSc2nnnn2C)sc(CC)c1C,0
COc1cccc(N2CCN(c3ncnc4c3[nH]c3ccccc34)CC2C)c1 (stereo not drawn),95
CCOC(=O)c1c(N)sc2c1CCC1C(=O)N(C3CCCCC3)C(=O)C21 (stereo not drawn),0
C/C(O)=c1/ccc2cccc3nc(C)nc1c23,0
O=C(Nc1ccc2nc3n(c(=O)c2c1)CCCCC3)c1ccccn1,0
Cc1occc1-c1nnc(SCC(=O)N2c3ccccc3CCc3ccccc32)n1C,0
COc1ccc(CCNS(=O)(=O)c2cn(C)c(=O)n(C)c2=O)cc1OC,0
CCN(C(=O)c1ccc(C(C)(C)C)cc1)c1nnc(Cn2nnc3ccccc32)s1,66
COc1ccc(S(=O)(=O)CCC(=O)NC2CCCCC2)cc1,0
SMILES,RORA inh
O=C(NCc1ccncc1)c1cccc(F)c1,0
Cc1ccc(-c2csc3ncnc(Sc4nnc(CN5CCCCCC5=O)o4)c23)cc1,57
O=C(NCc1cccs1)C1CC(=O)N(c2ccc(F)cc2)C1 (stereo not drawn),0
CCOC(=O)N1CCN(C(=O)CSc2nnc(CNC(=O)c3c(F)cccc3Cl)o2)CC1,0
COc1ccc(Nc2nc(C)cc(C)c2C#N)cc1,0
CC1(C)CC(=O)C2=C(C1)Oc1nc3ccccc3cc1C2C(C#N)C#N (stereo not drawn),72
CCOc1ccc(C(=O)Nc2ccc(Cl)cn2)cc1Cl,0
COc1cc(NC(=O)Cn2c(-c3cncs3)nc3ccccc32)cc(OC)c1OC,0
COc1ccc(CCNc2c(C)c(C)nc3ncnn23)cc1,78
O=S(=O)(C/C(=C/CO)S(=O)(=O)c1ccccc1)c1ccccc1,89
O=C(O)c1cccc(N2CCCC2)c1,0
